From ChEMBL document CHEMBL1649207, “Role of porins in the susceptibility of Mycobacterium smegmatis and Mycobacterium chelonae to aldehyde-based disinfectants and drugs” (2009)
In brackets after ≈: the same amount, converted by molar mass. Activity calls are given as the source filed them. The calls are words filed in the database; no cut-off is given here.

Experiments:
Mycobacteroides chelonae [1] = assay: Antimicrobial activity against Mycobacterium chelonae ATCC 35752 harboring pZS01 carrying mspA gene by resazurine microtiter assay; format: functional
Mycobacteroides chelonae [2] = assay: Antimicrobial activity against Mycobacterium chelonae 9917 harboring pZS01 carrying mspA gene by resazurine microtiter assay; format: functional
[3] = test system: Mycolicibacterium smegmatis; assay: Antimicrobial activity against Mycobacterium smegmatis str. MC2 155 deficient in production of polar phosphatidylinositol mannoside; format: functional, organism-based
[4] = test system: Mycolicibacterium smegmatis; assay: Antimicrobial activity against Mycobacterium smegmatis str. MC2 155 deficient in production of lipomannan and lipoarabinomannan; format: functional, organism-based
[5] = test system: Mycolicibacterium smegmatis; assay: Antimicrobial activity against Lsr2-deficient Mycobacterium smegmatis str. MC2 155; format: functional, organism-based
[6] = test system: Mycolicibacterium smegmatis; assay: Antimicrobial activity against Mycobacterium smegmatis str. MC2 155 deficient in mycothiol biosynthesis; format: functional, organism-based
[7] = test system: Mycolicibacterium smegmatis; assay: Antimicrobial activity against Mycobacterium smegmatis str. MC2 155 deficient in glycopeptidolipid biosynthesis; format: functional, organism-based
[8] = test system: Mycolicibacterium smegmatis; assay: Antimicrobial activity against Mycobacterium smegmatis str. MC2 155 deficient in production of lipomannan and produces truncated lipoarabinomannan; format: functional, organism-based
[9] = test system: Mycolicibacterium smegmatis; assay: Antimicrobial activity against Mycobacterium smegmatis str. MC2 155 harboring embA mutant gene; format: functional, organism-based
[10] = test system: Mycolicibacterium smegmatis; assay: Antimicrobial activity against Mycobacterium smegmatis str. MC2 155 harboring embB mutant gene; format: functional, organism-based
[11] = test system: Mycolicibacterium smegmatis; assay: Antimicrobial activity against MspA-deficient Mycobacterium smegmatis str. MC2 155; format: functional, organism-based
[12] = test system: Mycolicibacterium smegmatis; assay: Antimicrobial activity against MspA- and MspC-deficient Mycobacterium smegmatis str. MC2 155; format: functional, organism-based
Mycobacteroides chelonae [13] = assay: Antimicrobial activity against Mycobacterium chelonae ATCC 35752 by resazurine microtiter assay; format: functional
Summary of the method: (§1)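 Colorimetric resazurin microtiter MIC assay in 7H9-oleic acid-albumin-dextrose-catalase broth at 30°C, with well-dispersed bacteria. Growth was also checked by visual scanning to confirm the readings. At least three repeats on independent culture batches.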

Mycobacteroides chelonae [14] = assay: Antimicrobial activity against Mycobacterium chelonae 9917 by resazurine microtiter assay; format: functional; summary of the method: as §1
[15] = Mycobacteroides chelonae, 9917, Urine

Molecule	MIC (Mycobacteroides chelonae [13])	MIC (Mycobacteroides chelonae [14])	MIC (Mycobacteroides chelonae [1]; ATCC 35752, Urine)	MIC (Mycobacteroides chelonae [2]; [15])	also measured
O=CCCCC=O					Activity (Mycobacteroides chelonae [1]; Urine): Active; Activity (Mycobacteroides chelonae [2]; Urine): Active; Activity [3]: inactive; Activity [4]: inactive; Activity [5]: inactive; Activity [6]: inactive; Activity [7]: inactive; Activity [8]: Active; Activity [9]: Active; Activity [10]: Active; Activity [11]: inactive; Activity [12]: inactive
O=Cc1ccccc1C=O					Activity (Mycobacteroides chelonae [1]; Urine): Active; Activity (Mycobacteroides chelonae [2]; Urine): Active
CC1(C)S[C@@H]2[C@H](NC(=O)[C@H](N)c3ccccc3)C(=O)N2[C@H]1C(=O)O [AMPICILLIN]	> 500 µg/mL	> 500 µg/mL			
CC[C@H]1OC(=O)[C@H](C)[C@@H](O[C@H]2C[C@@](C)(OC)[C@@H](O)[C@H](C)O2)[C@H](C)[C@@H](O[C@@H]2O[C@H](C)C[C@H](N(C)C)[C@H]2O)[C@](C)(O)C[C@@H](C)CN(C)[C@H](C)[C@@H](O)[C@]1(C)O [AZITHROMYCIN]	500 µg/mL (≈ 668 µM)	500 µg/mL (≈ 668 µM)	500 µg/mL (≈ 668 µM)	500 µg/mL (≈ 668 µM)	
O=C(N[C@H](CO)[C@H](O)c1ccc([N+](=O)[O-])cc1)C(Cl)Cl [CHLORAMPHENICOL]	> 500 µg/mL	> 500 µg/mL	50 µg/mL (≈ 155 µM)	50 µg/mL (≈ 155 µM)	
O=C(O)c1cn(C2CC2)c2cc(N3CCNCC3)c(F)cc2c1=O [CIPROFLOXACIN]	1.5 µg/mL (≈ 4.53 µM)	5 µg/mL (≈ 15.1 µM)	2.5 µg/mL (≈ 7.54 µM)	1 µg/mL (≈ 3.02 µM)	
CC[C@H]1OC(=O)[C@H](C)[C@@H](O[C@H]2C[C@@](C)(OC)[C@@H](O)[C@H](C)O2)[C@H](C)[C@@H](O[C@@H]2O[C@H](C)C[C@H](N(C)C)[C@H]2O)[C@](C)(OC)C[C@@H](C)C(=O)[C@H](C)[C@@H](O)[C@]1(C)O [CLARITHROMYCIN]	25 µg/mL (≈ 33.4 µM)	> 250 µg/mL	50 µg/mL (≈ 66.8 µM)	25 µg/mL (≈ 33.4 µM)	
CC[C@H]1OC(=O)[C@H](C)[C@@H](O[C@H]2C[C@@](C)(OC)[C@@H](O)[C@H](C)O2)[C@H](C)[C@@H](O[C@@H]2O[C@H](C)C[C@H](N(C)C)[C@H]2O)[C@](C)(O)C[C@@H](C)C(=O)[C@H](C)[C@@H](O)[C@]1(C)O [ERYTHROMYCIN]	20 µg/mL (≈ 27.3 µM)	500 µg/mL (≈ 681 µM)	0.25 µg/mL (≈ 0.341 µM)	1 µg/mL (≈ 1.36 µM)	
CC[C@@H](CO)NCCN[C@@H](CC)CO [ETHAMBUTOL]	> 500 µg/mL	> 500 µg/mL	25 µg/mL (≈ 122 µM)	250 µg/mL (≈ 1220 µM)	
CCc1cc(C(N)=S)ccn1 [ETHIONAMIDE]	> 400 µg/mL	> 400 µg/mL	50 µg/mL (≈ 301 µM)	50 µg/mL (≈ 301 µM)	
CN[C@@H]1C[C@H](N)[C@@H](O)[C@H](O[C@H]2O[C@H](CO)[C@H](O)[C@@H]3O[C@@]4(O[C@@H]23)O[C@H]([C@H](N)CO)[C@H](O)[C@H](O)[C@H]4O)[C@H]1O [HYGROMYCIN]	> 500 µg/mL	> 500 µg/mL			
NNC(=O)c1ccncc1 [ISONIAZID]	> 400 µg/mL	> 400 µg/mL			
NC[C@H]1O[C@H](O[C@H]2[C@H](O)[C@@H](O[C@H]3O[C@H](CO)[C@@H](O)[C@H](N)[C@H]3O)[C@H](N)C[C@@H]2N)[C@H](O)[C@@H](O)[C@@H]1O [KANAMYCIN]	50 µg/mL (≈ 103 µM)	10 µg/mL (≈ 20.6 µM)			
CC(=O)NC[C@H]1CN(c2ccc(N3CCOCC3)c(F)c2)C(=O)O1 [LINEZOLID]	25 µg/mL (≈ 74.1 µM)	100 µg/mL (≈ 296 µM)	5 µg/mL (≈ 14.8 µM)	1 µg/mL (≈ 2.96 µM)	
CCn1cc(C(=O)O)c(=O)c2cc(F)c(N3CCNCC3)cc21 [NORFLOXACIN]	5 µg/mL (≈ 15.7 µM)	5 µg/mL (≈ 15.7 µM)			
NC(=O)c1cnccn1 [PYRAZINAMIDE]	> 500 µg/mL	> 500 µg/mL			
CO[C@H]1/C=C/O[C@@]2(C)Oc3c(C)c(O)c4c(O)c(c(/C=N/N5CCN(C)CC5)c(O)c4c3C2=O)NC(=O)/C(C)=C\C=C\[C@H](C)[C@H](O)[C@@H](C)[C@@H](O)[C@@H](C)[C@H](OC(C)=O)[C@@H]1C [RIFAMPIN]	25 µg/mL (≈ 30.4 µM)	> 500 µg/mL	5 µg/mL (≈ 6.08 µM)	100 µg/mL (≈ 122 µM)	
CN[C@@H]1[C@H](O[C@H]2[C@H](O[C@H]3[C@H](O)[C@@H](O)[C@H](N=C(N)N)[C@@H](O)[C@@H]3N=C(N)N)O[C@@H](C)[C@]2(O)C=O)O[C@@H](CO)[C@H](O)[C@H]1O [STREPTOMYCIN]	200 µg/mL (≈ 344 µM)	10 µg/mL (≈ 17.2 µM)	250 µg/mL (≈ 430 µM)	10 µg/mL (≈ 17.2 µM)	
CN(C)[C@@H]1C(O)=C(C(N)=O)C(=O)[C@@]2(O)C(O)=C3C(=O)c4c(O)cccc4[C@@](C)(O)[C@H]3C[C@@H]12 [TETRACYCLINE]	50 µg/mL (≈ 113 µM)	> 500 µg/mL	5 µg/mL (≈ 11.3 µM)	25 µg/mL (≈ 56.3 µM)	
NC[C@H]1O[C@H](O[C@H]2[C@H](O)[C@@H](O[C@H]3O[C@H](CO)[C@@H](O)[C@H](N)[C@H]3O)[C@H](N)C[C@@H]2N)[C@H](N)C[C@@H]1O [TOBRAMYCIN]	25 µg/mL (≈ 53.5 µM)	25 µg/mL (≈ 53.5 µM)			
CN[C@H](CC(C)C)C(=O)N[C@H]1C(=O)N[C@@H](CC(N)=O)C(=O)N[C@H]2C(=O)N[C@H]3C(=O)N[C@H](C(=O)N[C@H](C(=O)O)c4cc(O)cc(O)c4-c4cc3ccc4O)[C@H](O)c3ccc(c(Cl)c3)Oc3cc2cc(c3O[C@@H]2O[C@H](CO)[C@@H](O)[C@H](O)[C@H]2O[C@H]2C[C@](C)(N)[C@H](O)[C@H](C)O2)Oc2ccc(cc2Cl)[C@H]1O [VANCOMYCIN]	5 µg/mL (≈ 3.45 µM)	> 500 µg/mL	5 µg/mL (≈ 3.45 µM)	25 µg/mL (≈ 17.3 µM)	
GENTAMICIN	7.5 µg/mL	15 µg/mL			MIC (Mycobacteroides chelonae [1]; Urine): 7.5 µg/mL; MIC (Mycobacteroides chelonae [2]; Urine): 20 µg/mL
